Active and inactive are the calls of the source. The rule behind the calls is not given here.
Tests used:
Mus musculus [1] = species on record: Mus musculus; assay: Binding affinity to amyloid beta plaques in transgenic C57BL6 mouse hippocampus expressing APP Swedish mutant/PSEN1 at 370 KBq/100 ul after 1 hr by thioflavinS-staining method; assay type: tissue-based; conditions: tested as the 18F-labelled form
How it was run: (§1)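 Paraffin brain sections from 12-month-old Tg mice (C57BL6, APPswe/PSEN1) and age-matched controls, deparaffinized through xylene and graded ethanol, then PBS (0.2 M, pH 7.4) 30 min. Incubated with 18F tracer (370 KBq per 100 μL) 1 h at room temperature, washed in 40% EtOH, rinsed in water, then phosphor plate exposure 2 h. The same sections were afterwards stained with 0.125% thioflavin S in 10% EtOH for 3 min and washed in 40% EtOH.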

Mus musculus [2] = species on record: Mus musculus; assay: Binding affinity to amyloid beta plaques in transgenic C57BL6 mouse hippocampus expressing APP Swedish mutant/PSEN1 at 370 KBq/100 ul after 1 hr by autoradiographic analysis; assay type: tissue-based; conditions: tested as the 18F-labelled form; how it was run: as §1
Mus musculus [3] = species on record: Mus musculus; assay: Binding affinity to amyloid beta plaques in transgenic C57BL6 mouse cortex expressing APP Swedish mutant/PSEN1 at 370 KBq/100 ul after 1 hr by thioflavinS-staining method; conditions: tested as the 18F-labelled form; how it was run: as §1
[4] = Displacement of [125I]-IMPY from amyloid beta (1 to 42) fibrils after 2 hrs by gamma-counting analysis
How it was run: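 Competition binding with aggregated Aβ1-42 fibrils and [125I]IMPY (60000−100000 cpm/100 μL) in 0.05% BSA (1 mL total); inhibitors 10⁻⁴−10^−8.5 M in ethanol. Incubated 37 °C for 2 h, then GF/B vacuum filtration with PBS (0.02 M, pH 7.4) washes and γ counting. Three repeats; IC50 converted to Ki by Cheng−Prusoff.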

Mus musculus [5] = species on record: Mus musculus; assay: Binding affinity to amyloid beta plaques in transgenic C57BL6 mouse cortex expressing APP Swedish mutant/PSEN1 at 370 KBq/100 ul after 1 hr by autoradiographic analysis; conditions: tested as the 18F-labelled form; how it was run: as §1
[6] = target: Amyloid-beta precursor protein (Homo sapiens) (UniProt P05067); assay: Binding affinity to amyloid beta plaques in Alzheimer patient brain at 370 KBq/100 ul after 1 hr by autoradiographic analysis; conditions: tested as the 18F-labelled form
Amyloid-beta precursor protein (Homo sapiens), sequence (P05067 whole entry): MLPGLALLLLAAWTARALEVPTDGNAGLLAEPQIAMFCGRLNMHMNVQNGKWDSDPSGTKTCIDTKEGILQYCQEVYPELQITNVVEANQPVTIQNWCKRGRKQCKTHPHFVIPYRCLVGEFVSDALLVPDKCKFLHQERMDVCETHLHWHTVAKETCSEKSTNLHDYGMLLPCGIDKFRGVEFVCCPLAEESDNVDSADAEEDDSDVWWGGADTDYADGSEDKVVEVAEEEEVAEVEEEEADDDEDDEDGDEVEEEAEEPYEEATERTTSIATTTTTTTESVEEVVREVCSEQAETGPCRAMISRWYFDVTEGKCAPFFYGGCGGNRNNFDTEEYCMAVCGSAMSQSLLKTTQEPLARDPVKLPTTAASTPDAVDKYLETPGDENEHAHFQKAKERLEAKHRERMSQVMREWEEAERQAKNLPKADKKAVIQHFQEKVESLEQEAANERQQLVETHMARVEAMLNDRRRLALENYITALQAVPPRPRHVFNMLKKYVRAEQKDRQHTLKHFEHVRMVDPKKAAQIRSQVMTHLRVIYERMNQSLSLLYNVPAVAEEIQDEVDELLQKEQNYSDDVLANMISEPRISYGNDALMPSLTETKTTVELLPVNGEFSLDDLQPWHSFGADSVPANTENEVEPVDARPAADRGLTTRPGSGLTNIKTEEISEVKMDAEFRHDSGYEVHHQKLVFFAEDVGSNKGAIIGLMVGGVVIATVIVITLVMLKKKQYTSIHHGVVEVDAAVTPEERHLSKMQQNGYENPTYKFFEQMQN

- Activity (Mus musculus [1]): Active
- Activity (Mus musculus [2]): Active
- Activity (Mus musculus [3]): Active
- Ki [4]: 0.0769 µM
- Activity (Mus musculus [5]): Active
- Activity [6]: Active
SMILES: CNc1ccc(-c2nc3cc(OCCOCCOCCF)ccc3o2)cn1

Source: ChEMBL document CHEMBL2177098, “Synthesis and evaluation of novel ¹⁸F labeled 2-pyridinylbenzoxazole and 2-pyridinylbenzothiazole derivatives as ligands for positron emission tomography (PET) imaging of β-amyloid plaques” (J Med Chem, 2012)
